Measured values as given in ChEMBL document CHEMBL2311493, “Focused pseudostatic hydrazone libraries screened by mass spectrometry binding assay: optimizing affinities toward γ-aminobutyric acid transporter 1” (J Med Chem, 2013).

Legend:
[1] = biological target: Sodium- and chloride-dependent GABA transporter 1 (Mus musculus) (UniProt P31648); assay: Binding affinity to mouse GAT1 expressed in HEK293 cells membranes assessed as remaining [2H10]NO711 binding level at 10 uM using LC-ESI-MS/MS analysis by [2H10]NO711 binding inhibition assay; format: cell membranes
Procedure, shortened: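 Membranes from HEK293 cells stably expressing mGAT1, ~0.1 mg/mL protein, in pH 7.1 phosphate buffer with 1 M NaCl and 1% DMSO final. A single aldehyde (10 μM) and hydrazine 10 (100 μM) were incubated 4 h at 37 °C with the target to form the hydrazone. NO711 marker (20 nM) was then added for 40 min. Bound marker was recovered by filtration, 1 M NaCl washes and MeOH elution, then quantified by LC-ESI-MS/MS against [²H₁₀]NO711 internal standard. Result is % remaining specific binding, n = 4.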

[2] = biological target: T1, Sodium- and chloride-dependent GABA transporter 1 (Mus musculus, UniProt P31648); assay: Binding affinity to mouse GAT1 expressed in HEK293 cells membranes using LC-ESI-MS/MS analysis by [2H10]NO711 binding inhibition assay; format: cell membranes
Procedure, shortened: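 Full competition with NO711 marker (20 nM) on mGAT1 HEK293 membranes in pH 7.1 phosphate buffer containing 1 M NaCl. Eight competitor concentrations, triplicate points. Bound marker was quantified by LC-ESI-MS/MS. Specific binding is total minus nonspecific. IC50 came from a one-site nonlinear fit and was converted to Ki by Cheng–Prusoff. pKi is mean ± SEM of at least three experiments.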

[3] = biological target: T1, Sodium- and chloride-dependent GABA transporter 1; assay: Inhibition of [3H]GABA uptake at mouse GAT1 expressed in HEK293 cells after 25 mins by scintillation counting analysis; format: cell-based

Row | SMILES | Activity [1] [%] | further results
1 | O=Cc1ccccc1-c1c(F)cc(F)cc1F | 35 | IC50 [2]: 10 µM
2 | O=Cc1ccccc1-c1cccc(F)c1F | 81 | –
3 | O=Cc1ccccc1-c1ccc(C(F)(F)F)cc1C(F)(F)F | 81 | –
4 | O=Cc1ccccc1-c1ccc(F)c(F)c1 | 82 | –
5 | O=C(O)C1CCCN(CCN/N=C/c2ccccc2-c2cccc(F)c2)C1 (configuration not stated) | 16 | –
6 | O=C(O)C1CCCN(CCN/N=C/c2ccccc2-c2ccc(C(F)(F)F)cc2C(F)(F)F)C1 (configuration not stated) | < 5 | IC50 ([3]; read-out: pIC50 (converted)): 2.82 µM; Ki [2]: 0.17 µM
7 | O=Cc1ccccc1-c1ccc(Cl)cc1Cl | 85 | –
8 | O=Cc1ccccc1-c1ccccc1-c1ccccc1 | 81 | –
9 | O=C(O)C1CCCN(CCN/N=C/c2ccccc2-c2ccc(Cl)cc2)C1 (configuration not stated) | < 5 | IC50 ([3]; read-out: pIC50 (converted)): 0.973 µM; Ki [2]: 0.173 µM
10 | O=C(O)C1CCCN(CCN/N=C/c2ccccc2-c2cc(F)cc(F)c2)C1 (configuration not stated) | > 10 | –
11 | O=C(O)C1CCCN(CCC/C=C/c2ccccc2-c2ccc(F)cc2F)C1 (configuration not stated) | – | IC50 ([3]; read-out: pIC50 (converted)): 2.84 µM; Ki [2]: 0.592 µM
12 | O=Cc1ccccc1-c1ccccc1F | 82 | –
13 | COc1ccc(-c2ccccc2C=O)cc1 | 91 | –
14 | O=Cc1ccccc1-c1ccccc1Cl | 79 | –
15 | COc1cccc(-c2ccccc2/C=N/NCCN2CCCC(C(=O)O)C2)c1 (configuration not stated) | > 10 | –
16 | COc1cc(F)ccc1-c1ccccc1C=O | 88 | –
17 | O=C(O)C1CCCN(CCN/N=C/c2ccccc2-c2c(F)cccc2F)C1 (configuration not stated) | < 5 | IC50 ([3]; read-out: pIC50 (converted)): 0.998 µM; Ki [2]: 0.131 µM
18 | Cc1cccc(-c2ccccc2/C=N/NCCN2CCCC(C(=O)O)C2)c1 (configuration not stated) | > 10 | –
19 | COc1cccc(F)c1-c1ccccc1/C=N/NCCN1CCCC(C(=O)O)C1 (configuration not stated) | < 5 | IC50 ([3]; read-out: pIC50 (converted)): 2.25 µM; Ki [2]: 0.443 µM
20 | O=Cc1ccccc1-c1ccc(Cl)cc1 | 79 | –
21 | O=Cc1cc(F)ccc1-c1ccccc1 | 85 | –
22 | O=C(O)C1CCCN(CCN/N=C/c2cc(F)ccc2-c2ccccc2F)C1 (configuration not stated) | < 5 | IC50 ([3]; read-out: pIC50 (converted)): 1.73 µM; Ki [2]: 0.264 µM
23 | O=Cc1ccccc1-c1ccc(F)cc1Cl | 81 | –
24 | O=C(O)C1CCCN(CCN/N=C/c2cc(F)ccc2-c2ccccc2Cl)C1 (configuration not stated) | < 5 | IC50 ([3]; read-out: pIC50 (converted)): 1.23 µM; Ki [2]: 0.104 µM
25 | O=C(O)C1CCCN(CCN/N=C/c2ccccc2-c2ccc(F)cc2)C1 (configuration not stated) | < 5 | IC50 ([3]; read-out: pIC50 (converted)): 1.79 µM; Ki [2]: 0.284 µM
26 | O=Cc1ccccc1-c1ccc(-c2ccccc2)cc1 | 81 | –
27 | O=Cc1ccccc1-c1ccc(Cl)cc1F | 85 | –

Row | SMILES | Activity [1] [%] | further results
28 | O=C(O)C1CCCN(CCN/N=C/c2ccccc2-c2ccccc2)C1 (configuration not stated) | < 5 | IC50 ([3]; read-out: pIC50 (converted)): 4.92 µM; Ki [2]: 0.652 µM
29 | Cc1ccsc1C(=CCCN1CCC[C@@H](C(=O)O)C1)c1sccc1C [TIAGABINE] | – | IC50 ([3]; read-out: IC50): 0.07 µM
30 | O=Cc1cccc(-c2ccccc2)c1 | 88 | –
31 | O=C(O)C1CCCN(CCN/N=C/c2c(F)cccc2-c2ccccc2)C1 (configuration not stated) | > 10 | –
32 | O=C(O)C1CCCN(CCN/N=C/c2ccccc2-c2cc(F)ccc2F)C1 (configuration not stated) | > 10 | –
33 | O=C(O)C1CCCN(CCN/N=C/c2ccccc2-c2ccc(F)cc2Cl)C1 (configuration not stated) | < 5 | IC50 ([3]; read-out: pIC50 (converted)): 0.292 µM; Ki [2]: 0.0146 µM
34 | O=Cc1cc(F)ccc1-c1ccc(Cl)cc1 | 81 | –
35 | Cc1ccccc1-c1ccccc1/C=N/NCCN1CCCC(C(=O)O)C1 (configuration not stated) | < 5 | IC50 ([3]; read-out: pIC50 (converted)): 1.56 µM; Ki [2]: 0.216 µM
36 | O=C(O)C1CCCN(CCN/N=C/c2ccccc2-c2ccc(Cl)cc2F)C1 (configuration not stated) | < 5 | IC50 ([3]; read-out: pIC50 (converted)): 0.126 µM; Ki [2]: 0.0247 µM
37 | Cc1ccc(-c2ccccc2/C=N/NCCN2CCCC(C(=O)O)C2)cc1 (configuration not stated) | 10 | IC50 ([3]; read-out: pIC50 (converted)): 3.4 µM; Ki [2]: 0.473 µM
38 | O=C(O)C1CCCN(CCN/N=C/c2ccccc2-c2ccccc2F)C1 (configuration not stated) | < 5 | IC50 ([3]; read-out: pIC50 (converted)): 0.528 µM; Ki [2]: 0.122 µM
39 | O=C(O)C1CCCN(CCC=C(c2ccccc2)c2ccccc2)C1 (configuration not stated) | – | IC50 ([3]; read-out: IC50): 0.13 µM
40 | Cc1ccccc1-c1ccccc1C=O | 81 | –
41 | O=Cc1ccccc1-c1ccc(F)cc1 | 82 | –
42 | O=C(O)[C@@H]1CCCN(CCO/N=C(\Cc2ccccc2F)c2ccccc2F)C1 | – | IC50 ([3]; read-out: IC50): 0.08 µM
43 | O=Cc1ccccc1-c1cccc(Cl)c1 | 79 | –
44 | O=Cc1ccccc1-c1c(F)cccc1F | 35 | –
45 | O=C(O)C1CCCN(CCN/N=C/c2ccccc2-c2c(F)cc(F)cc2F)C1 (configuration not stated) | < 5 | IC50 ([3]; read-out: pIC50 (converted)): 0.255 µM; Ki [2]: 0.0306 µM
46 | O=Cc1ccccc1-c1cc(F)cc(F)c1 | 81 | –
47 | O=C(O)C1CCCN(CCN/N=C/c2ccccc2-c2cccc(Cl)c2)C1 (configuration not stated) | > 10 | –
48 | COc1cc(F)ccc1-c1ccccc1/C=N/NCCN1CCCC(C(=O)O)C1 (configuration not stated) | < 5 | IC50 ([3]; read-out: pIC50 (converted)): 7.35 µM; Ki [2]: 0.76 µM
49 | Cc1ccc(-c2ccccc2C=O)cc1 | 91 | –
50 | O=C(O)C1CCCN(CCN/N=C/c2cccc(-c3ccccc3)c2)C1 (configuration not stated) | > 10 | –
51 | O=Cc1cc(F)ccc1-c1ccccc1F | 35 | –
52 | O=C(O)C1=CCCN(CCON=C(c2ccccc2)c2ccccc2)C1 | < 5 | IC50 ([3]; read-out: IC50): 0.04 µM; IC50 [2]: ≤ 0.53 µM
53 | O=C(O)C1CCCN(CCN/N=C/c2ccccc2-c2ccccc2Cl)C1 (configuration not stated) | < 5 | IC50 ([3]; read-out: pIC50 (converted)): 0.479 µM; Ki [2]: 0.0655 µM
54 | O=C(O)C1CCCN(CCN/N=C/c2ccccc2-c2ccc(F)c(F)c2)C1 (configuration not stated) | < 5 | IC50 ([3]; read-out: pIC50 (converted)): 3.32 µM; Ki [2]: 0.625 µM

Row | SMILES | Activity [1] [%] | further results
55 | O=Cc1c(F)cccc1-c1ccccc1 | 85 | –
56 | O=C(O)C1CCCN(CCC/C=C/c2ccccc2-c2ccc(Cl)cc2Cl)C1 (configuration not stated) | – | IC50 ([3]; read-out: pIC50 (converted)): 0.769 µM; Ki [2]: 0.117 µM
57 | O=C(O)C1CCCN(CCC/C=C/c2ccccc2-c2ccccc2Cl)C1 (configuration not stated) | – | IC50 ([3]; read-out: pIC50 (converted)): 3.56 µM; Ki [2]: 0.834 µM
58 | O=C(O)C1=CCCNC1 [GUVACINE] | – | IC50 ([3]; read-out: IC50): 14 µM
59 | O=Cc1ccccc1-c1cccc(F)c1 | 82 | –
60 | O=Cc1ccccc1-c1cc(F)ccc1F | 81 | –
61 | O=C(O)C1CCCN(CCN/N=C/c2ccccc2-c2cccc(-c3ccccc3)c2)C1 (configuration not stated) | > 10 | –
62 | COc1ccccc1-c1ccccc1/C=N/NCCN1CCCC(C(=O)O)C1 (configuration not stated) | 19 | –
63 | O=Cc1cc(F)ccc1-c1ccccc1Cl | 35 | –
64 | O=C(O)C1CCCN(CCN/N=C/c2ccccc2-c2ccccc2-c2ccccc2)C1 (configuration not stated) | > 10 | –
65 | O=C(O)[C@@H]1CCCN(CCOCCc2ccccc2-c2ccccc2)C1 | – | IC50 ([3]; read-out: IC50): 0.111 µM
66 | Cc1cccc(-c2ccccc2C=O)c1 | 91 | –
67 | COc1ccccc1-c1ccccc1C=O | 79 | –
68 | O=C(O)C1CCCN(CCC/C=C/c2ccccc2-c2ccccc2F)C1 (configuration not stated) | – | IC50 ([3]; read-out: pIC50 (converted)): 3.33 µM; Ki [2]: 0.647 µM
69 | O=C(O)[C@@H]1CCCN(CCOCCC(c2ccccc2)c2ccccc2)C1 | – | IC50 ([3]; read-out: IC50): 0.055 µM
70 | Cc1ccc(-c2ccccc2C=O)c(C)c1 | 81 | –
71 | COc1cccc(F)c1-c1ccccc1C=O | 88 | –
72 | O=Cc1ccccc1-c1cccc(-c2ccccc2)c1 | 81 | –
73 | O=Cc1ccccc1-c1ccc(F)cc1F | 81 | –
74 | O=C(O)C1CCCN(CCN/N=C/c2ccccc2-c2ccc(-c3ccccc3)cc2)C1 (configuration not stated) | > 10 | –
75 | O=C(O)C1CCCN(CCC/C=C/c2ccccc2-c2ccc(F)cc2Cl)C1 (configuration not stated) | – | IC50 ([3]; read-out: pIC50 (converted)): 3.99 µM; Ki [2]: 0.313 µM
76 | O=C(O)C1CCCN(CCN/N=C/c2cc(F)ccc2-c2ccccc2)C1 (configuration not stated) | 13 | –
77 | COc1ccc(-c2ccccc2/C=N/NCCN2CCCC(C(=O)O)C2)cc1 (configuration not stated) | > 10 | –
78 | COc1cccc(-c2ccccc2C=O)c1 | 91 | –
79 | COc1ccc(F)cc1-c1ccccc1/C=N/NCCN1CCCC(C(=O)O)C1 (configuration not stated) | > 10 | –
80 | COc1ccc(F)cc1-c1ccccc1C=O | 88 | –
